The source made the active and inactive calls. The rule behind the calls is not given here.
Columns and labels:
Rattus norvegicus [1] = experiment: Ex vivo receptor occupancy of NOP receptor in Sprague-Dawley rat brain at 10 mg/kg, po after 24 hrs by LC-MS/MS analysis; type: functional
Summary of the method: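 Male Sprague-Dawley rats, 220–300 g, 12 h light:dark cycle, free chow and water. A single oral 10 mg/kg dose or oral vehicle was given. 24 h later, nonlabeled tracer was given as an iv tail-vein bolus at 3 μg/kg. Brain was taken 40 min after tracer (hypothalamus, striatum), homogenized in ACN with 0.1% formic acid, centrifuged, diluted with water and read by LC-MS/MS.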

[2] = Plasma elimination half life in Sprague-Dawley rat at 1 mg/kg, iv; type: ADME, organism-based; design: dose 1 mg/kg, route intravenous; conditions: read-out: beta t1/2 (converted)
Summary of the method: (§1)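 Male Sprague-Dawley rats (n = 3 per treatment), fasted 4–24 h, dosed iv bolus at 1 mg/kg or po at 3 or 10 mg/kg in 20% (w/w) Captisol in 25 mM phosphate buffer pH 2. Arterial blood sampled 0–16 or 24 h into EDTA, and plasma protein-precipitated with internal standard. LC-MS/MS quantitation against plasma standard curve (1–50 000 ng/mL). Noncompartmental analysis. F = dnAUCpo/dnAUCiv.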

Mu-type opioid receptor = Mu-type opioid receptor (Homo sapiens, UniProt P35372); experiment: Displacement of [3H]-diprenorphine from human mu opioid receptor after 120 mins by cell based assay
Summary of the method: (§2)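 Radioligand binding with [3H]-diprenorphine on membranes from CHO cells overexpressing recombinant human kappa, mu or delta opioid receptor; Ki determined.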

[3] = AUC (0 to infinity) in Sprague-Dawley rat at 3 mg/kg, po; type: ADME, organism-based; design: time infinity, dose 3 mg/kg, route oral; conditions: plasma; summary of the method: as §1
[4] = Oral bioavailability in Sprague-Dawley rat at 3 mg/kg; type: ADME, organism-based; conditions: in vivo; summary of the method: as §1
[5] = Plasma clearance in Sprague-Dawley rat at 1 mg/kg, iv; type: ADME, organism-based; design: dose 1 mg/kg, route intravenous; summary of the method: as §1
Nociceptin receptor = Nociceptin receptor (Homo sapiens, UniProt P41146); experiment: Displacement of [3H]-nociceptin from human recombinant NOP receptor expressed in CHO cells after 60 mins by scintillation counting; type: cell-based
[6] = biological target: Delta-type opioid receptor (Homo sapiens, UniProt P41143); experiment: Displacement of [3H]-diprenorphine from human delta opioid receptor after 120 mins by cell based assay; summary of the method: as §2
[7] = Volume of distribution in Sprague-Dawley rat at 1 mg/kg, iv; type: ADME, organism-based; design: dose 1 mg/kg, route intravenous; conditions: in vivo; summary of the method: as §1
[8] = biological target: Kappa-type opioid receptor (Homo sapiens, UniProt P41145); experiment: Displacement of [3H]-diprenorphine from human kappa opioid receptor after 120 mins by cell based assay; summary of the method: as §2
[9] = Metabolic stability in rat hepatic microsomes assessed as GSH-adduct formation; type: ADME, Liver, Microsome
Summary of the method: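 GSH trapping: compounds incubated with rat hepatic microsomes and glutathione; metabolite profiling by LC/MS for GSH conjugates.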

[10] = Oral bioavailability in Sprague-Dawley rat at 10 mg/kg; type: ADME, organism-based; conditions: in vivo; summary of the method: as §1
[11] = AUC (0 to infinity) in Sprague-Dawley rat at 10 mg/kg, po; type: ADME, organism-based; design: time infinity, dose 10 mg/kg, route oral; conditions: plasma; summary of the method: as §1
Rattus norvegicus [12] = experiment: Reversal of Ro64-6198-incued hypothermia in Sprague-Dawley rat at 0.1 to 0.3 mg/kg, po administered 60 mins before Ro64-6198 challenge measured after 120 mins; type: functional, organism-based
Summary of the method: (§3)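 Male Sprague-Dawley rats, 225 g, housed 2 per cage, acclimated at least 90 min. Rectal temperature was taken, then oral gavage of vehicle or test compound (0.03, 0.1 or 0.3 mg/kg). A second temperature was taken at 60 min, then Ro64-6198 (6 mg/kg sc) or vehicle was given, and a third temperature 120 min later. Between-group ANOVA with Dunnett posthoc tests against vehicle and agonist controls.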

Rattus norvegicus [13] = experiment: Toxicity in Sprague-Dawley rat assessed as basal body temperature at 0.03 to 0.3 mg/kg, po after 60 mins; conditions: in vivo, 1 h
Rattus norvegicus [14] = experiment: Reversal of Ro64-6198-incued hypothermia in po dosed Sprague-Dawley rat administered 60 mins before Ro64-6198 challenge measured after 120 mins; type: functional, organism-based; summary of the method: as §3

Nociceptin receptor, sequence (P41146 whole entry): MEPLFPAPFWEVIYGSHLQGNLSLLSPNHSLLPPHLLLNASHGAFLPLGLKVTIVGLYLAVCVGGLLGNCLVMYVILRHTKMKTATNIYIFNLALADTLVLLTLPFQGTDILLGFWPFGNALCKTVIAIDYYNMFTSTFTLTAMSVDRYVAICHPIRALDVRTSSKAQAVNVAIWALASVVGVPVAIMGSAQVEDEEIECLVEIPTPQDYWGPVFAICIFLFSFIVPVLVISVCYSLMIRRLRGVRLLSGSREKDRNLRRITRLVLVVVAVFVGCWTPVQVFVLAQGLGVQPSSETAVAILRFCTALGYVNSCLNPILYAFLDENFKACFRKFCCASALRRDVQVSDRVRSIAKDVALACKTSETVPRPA
Kappa-type opioid receptor, sequence (P41145 whole entry): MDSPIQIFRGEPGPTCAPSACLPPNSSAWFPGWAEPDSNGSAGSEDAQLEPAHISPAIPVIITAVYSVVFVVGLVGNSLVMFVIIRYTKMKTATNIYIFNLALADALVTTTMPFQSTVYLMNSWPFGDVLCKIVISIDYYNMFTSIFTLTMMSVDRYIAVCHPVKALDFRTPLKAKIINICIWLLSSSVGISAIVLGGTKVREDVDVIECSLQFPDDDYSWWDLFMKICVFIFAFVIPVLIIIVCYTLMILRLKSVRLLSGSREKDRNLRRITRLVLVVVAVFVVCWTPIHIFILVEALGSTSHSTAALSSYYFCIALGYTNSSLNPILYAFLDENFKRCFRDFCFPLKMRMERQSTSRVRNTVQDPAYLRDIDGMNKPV
Delta-type opioid receptor, sequence (P41143 whole entry): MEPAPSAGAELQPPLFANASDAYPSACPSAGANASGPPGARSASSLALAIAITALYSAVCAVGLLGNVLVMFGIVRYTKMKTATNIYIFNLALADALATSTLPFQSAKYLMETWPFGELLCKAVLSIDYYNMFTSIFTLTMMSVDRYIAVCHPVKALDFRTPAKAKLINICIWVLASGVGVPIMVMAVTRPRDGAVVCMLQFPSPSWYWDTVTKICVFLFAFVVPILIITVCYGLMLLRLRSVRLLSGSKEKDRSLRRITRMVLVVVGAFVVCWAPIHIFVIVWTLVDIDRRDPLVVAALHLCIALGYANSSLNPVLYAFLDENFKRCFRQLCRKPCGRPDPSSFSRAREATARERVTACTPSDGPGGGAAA
Mu-type opioid receptor, sequence (P35372 whole entry): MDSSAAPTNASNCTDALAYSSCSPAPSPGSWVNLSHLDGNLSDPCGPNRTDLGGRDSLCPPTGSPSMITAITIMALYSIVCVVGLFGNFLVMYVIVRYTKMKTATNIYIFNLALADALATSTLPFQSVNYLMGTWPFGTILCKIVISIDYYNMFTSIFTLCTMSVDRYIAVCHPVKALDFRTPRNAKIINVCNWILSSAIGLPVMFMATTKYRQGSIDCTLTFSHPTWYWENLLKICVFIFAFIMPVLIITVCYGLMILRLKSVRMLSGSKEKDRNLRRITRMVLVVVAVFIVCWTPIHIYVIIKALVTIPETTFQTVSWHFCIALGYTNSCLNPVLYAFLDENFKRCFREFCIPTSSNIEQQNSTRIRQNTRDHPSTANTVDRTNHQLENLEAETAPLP

Compound `Cc1nn(-c2c(F)cccc2F)cc1CN1CCC2(CC1)OCC(F)(F)c1cc(Cl)sc12.O=C(O)C(O)C(O)C(=O)O` has an Occ (Rattus norvegicus [1]) of 49%, a half-life [2] of 648 min and a Ki (Mu-type opioid receptor) greater than 375 nM. The AUC(0-inf) [3] was 438 ng·h/mL, the bioavailability [4] was 49% and the clearance [5] was 52.9 mL/min/kg. The Ki (Nociceptin receptor) was 0.172 nM, the Ki [6] was greater than 375 nM and the Vd [7] was 28.2 L/kg. It also gave a Ki [8] greater than 375 nM.
For `Cc1nn(-c2c(F)cccc2CN(C)C)cc1CN1CCC2(CC1)OCC(F)(F)c1cc(Cl)sc12.O=C(O)C(O)C(O)C(=O)O`, the Occ (Rattus norvegicus [1]) was 97%, the Ki (Mu-type opioid receptor) was greater than 375 nM and the Ki (Nociceptin receptor) was 0.145 nM. For the same compound, the Ki [6] was greater than 375 nM and the Ki [8] was greater than 375 nM.
In the case of `CNCc1cccc(F)c1-n1cc(CN2CCC3(CC2)OCC(F)(F)c2cc(Cl)sc23)c(C)n1.O=C(O)C(O)C(O)C(=O)O`, the Occ (Rattus norvegicus [1]) is reported as 100%, the Ki (Mu-type opioid receptor) is reported as greater than 375 nM and the Ki (Nociceptin receptor) is reported as 0.097 nM. For the same compound, the Ki [6] was greater than 375 nM and the Ki [8] was greater than 375 nM.
`Cc1nn(-c2c(F)cccc2F)cc1CN1CCC2(CC1)OCCc1cc(F)sc12` gave a Ki (Nociceptin receptor) of 0.0711 nM.
In the case of `Cc1nn(-c2ncccc2F)cc1CN1CCC2(CC1)OCC(F)(F)c1cc(Cl)sc12.O=C(O)C(O)C(O)C(=O)O`, the Occ (Rattus norvegicus [1]) is reported as 55%, the half-life [2] is reported as 726 min and the Ki (Mu-type opioid receptor) is reported as greater than 375 nM. It also gave an AUC(0-inf) [3] of 1820 ng·h/mL, a bioavailability [4] of 62% and a clearance [5] of 19.8 mL/min/kg. For the same compound, the Ki (Nociceptin receptor) was 0.176 nM, the Ki [6] was greater than 375 nM and the Vd [7] was 13.6 L/kg. For the same compound, the Ki [8] was greater than 375 nM.
For `COCc1cccnc1-n1cc(CN2CCC3(CC2)OCCc2cc(Cl)sc23)c(C)n1`, the Ki (Nociceptin receptor) was 0.0908 nM.
`COCc1cccnc1-n1cc(CN2CCC3(CC2)OCCc2cc(F)sc23)c(C)n1` gave a Ki (Nociceptin receptor) of 0.0939 nM.
With `Cc1nn(-c2c(F)cccc2C(N)=O)cc1CN1CCC2(CC1)OCCc1cc(F)sc12` the Ki (Nociceptin receptor) was 0.0954 nM.
Compound `Cc1nn(-c2c(F)cccc2CN(C)C)cc1CN1CCC2(CC1)OCCc1cc(F)sc12` has a Ki (Nociceptin receptor) of 0.0648 nM.
`Cc1nn(-c2c(F)cccc2CN(C)C)cc1CN1CCC2(CC1)OCCc1cc(Cl)sc12` gave a Ki (Nociceptin receptor) of 0.122 nM.
In the case of `Cc1nn(-c2ncccc2CN(C)C)cc1CN1CCC2(CC1)OCC(F)(F)c1cc(Cl)sc12.O=C(O)C(O)C(O)C(=O)O`, the Occ (Rattus norvegicus [1]) is reported as 72%, the Ki (Mu-type opioid receptor) is reported as greater than 375 nM and the Ki (Nociceptin receptor) is reported as 0.371 nM. For the same compound, the Ki [6] was greater than 375 nM and the Ki [8] was greater than 375 nM.
Work on `Cc1nn(-c2ncccc2F)cc1CN1CCC2(CC1)OCCc1cc(F)sc12` yielded a Ki (Nociceptin receptor) of 0.139 nM.
For `Cc1nn(-c2ncccc2-c2ncc[nH]2)cc1CN1CCC2(CC1)OCC(F)(F)c1cc(Cl)sc12`, the Occ (Rattus norvegicus [1]) was 88%, the Ki (Mu-type opioid receptor) was greater than 375 nM and the Ki (Nociceptin receptor) was 0.0916 nM. It also gave a Ki [6] greater than 375 nM and a Ki [8] greater than 375 nM.
In the case of `COCc1cccnc1-n1cc(CN2CCC3(CC2)OCC(F)(F)c2cc(Cl)sc23)c(C)n1.O=C(O)C(O)C(O)C(=O)O`, the Occ (Rattus norvegicus [1]) is reported as 90%, the Ki (Mu-type opioid receptor) is reported as greater than 375 nM and the Stability [9] is reported as “Stable”. For the same compound, the Ki (Nociceptin receptor) was 0.185 nM, the Ki [6] was greater than 375 nM and the Ki [8] was greater than 375 nM.
Compound `Cc1nn(-c2c(F)cccc2CO)cc1CN1CCC2(CC1)OCC(F)(F)c1cc(Cl)sc12.O=C(O)C(O)C(O)C(=O)O` has an Occ (Rattus norvegicus [1]) of 87%, a half-life [2] of 234 min and a Ki (Mu-type opioid receptor) greater than 375 nM. The clearance [5] was 60.5 mL/min/kg, the bioavailability [10] was 51% and the Ki (Nociceptin receptor) was 0.114 nM. The Ki [6] was greater than 375 nM, the Vd [7] was 12.7 L/kg and the Ki [8] was greater than 375 nM. The AUC(0-inf) [11] was 1280 ng·h/mL.
For `Cc1nn(-c2ncccc2CO)cc1CN1CCC2(CC1)OCC(F)(F)c1cc(Cl)sc12.O=C(O)C(O)C(O)C(=O)O`, the Activity (Rattus norvegicus [12]) was “Active”, the Occ (Rattus norvegicus [1]) was 62% and the half-life [2] was 228 min. The Ki (Mu-type opioid receptor) was greater than 375 nM, the Activity (Rattus norvegicus [13]) was “Non-toxic” and the Activity (Rattus norvegicus [14]) was “Dose-dependent effect”. The clearance [5] was 23.9 mL/min/kg, the bioavailability [10] was 57% and the Ki (Nociceptin receptor) was 0.105 nM. It also gave a Ki [6] greater than 375 nM, a Vd [7] of 5.3 L/kg and a Ki [8] greater than 375 nM. For the same compound, the AUC(0-inf) [11] was 4100 ng·h/mL.
